ChEMBL document CHEMBL2412956, “Synthesis and biological activity evaluation of 5-pyrazoline substituted 4-thiazolidinones” (Eur J Med Chem, 2013)

Tests used:
PC-3 [1] = assay: Cytotoxicity against human PC3 cells after 48 hrs by SRB assay; type: functional; settings: PC-3, 48 h
Procedure, shortened: (§1)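 This was the NCI 60-cell-line five-dose screen, using 10-fold dilutions from 100 to 0.01 μM and continuous 48-h exposure. Growth was read by sulforhodamine B protein staining relative to time-zero and untreated controls. […] Where an endpoint was not reached, the value was given as beyond the range tested.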

Trypanosoma cruzi = assay: Antitrypanosomal activity against […] form of Trypanosoma cruzi Y infected in monkey […] cells assessed as parasite growth inhibition after 15 hrs by trypan blue staining-based hemocytometric analysis; type: functional, organism-based
CCRF-CEM = assay: Cytotoxicity against human CCRF-CEM cells assessed as cell growth at 10 uM after 48 hrs by SRB assay relative to control; type: functional; settings: read-out: Activity
Procedure, shortened: (§2)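 This was the NCI primary screen, with compound added once at 10⁻⁵ M and cultures incubated for 48 h. The endpoint was sulforhodamine B protein staining. Results are expressed as percent growth of treated cells relative to untreated control cells.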

HOP-92 = assay: Cytotoxicity against human HOP92 cells after 48 hrs by SRB assay; type: functional; settings: HOP-92, 48 h; procedure, shortened: as §1
NCI-H460 [2] = assay: Cytotoxicity against human NCI-H460 cells assessed as cell growth at 10 uM after 48 hrs by SRB assay relative to control; type: functional; settings: NCI-H460, 48 h, read-out: Activity
Procedure, shortened: (§3)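 NCI 60-cell-line primary screen. Test agent added once at 10⁻⁵ M, cultures incubated 48 h, end point by sulforhodamine B protein staining read spectrophotometrically. Value is percent growth of treated cells relative to untreated control cells.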

MOLT-4 [3] = assay: Cytotoxicity against human MOLT4 cells after 48 hrs by SRB assay; type: functional; settings: MOLT-4, 48 h; procedure, shortened: as §1
MDA-MB-435 [4] = assay: Cytotoxicity against human MDA-MB-435 cells assessed as cell growth at 10 uM after 48 hrs by SRB assay relative to control; type: functional; settings: MDA-MB-435, 48 h, read-out: Activity; procedure, shortened: as §2
K562 [5] = assay: Cytotoxicity against human K562 cells after 48 hrs by SRB assay; type: functional; settings: K562, 48 h; procedure, shortened: as §1
PC-3 [6] = assay: Cytotoxicity against human PC3 cells assessed as cell growth at 10 uM after 48 hrs by SRB assay relative to control; type: functional; settings: PC-3, 48 h, read-out: Activity; procedure, shortened: as §2
MDA-MB-435 [7] = assay: Cytotoxicity against human MDA-MB-435 cells after 48 hrs by SRB assay; type: functional; settings: MDA-MB-435, 48 h; procedure, shortened: as §1
RPMI-8226 [8] = assay: Cytotoxicity against human RPMI8226 cells assessed as cell growth at 10 uM after 48 hrs by SRB assay relative to control; type: functional; settings: RPMI-8226, 48 h, read-out: Activity; procedure, shortened: as §2
SR [9] = assay: Cytotoxicity against human SR cells assessed as cell growth at 10 uM after 48 hrs by SRB assay relative to control; type: functional; settings: read-out: Activity
Procedure, shortened: (§4)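 Single-dose NCI screen: compound at 10⁻⁵ M added to tumor cell cultures and incubated for 48 h. The SRB protein-binding dye end point was read spectrophotometrically. Results are percent growth of treated cells relative to untreated controls.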

SF-295 [10] = assay: Cytotoxicity against human SF295 cells after 48 hrs by SRB assay; type: functional; settings: SF-295, 48 h; procedure, shortened: as §1
HCT-15 = assay: Cytotoxicity against human HCT15 cells after 48 hrs by SRB assay; type: functional; settings: HCT-15, 48 h; procedure, shortened: as §1
T47D [11] = assay: Cytotoxicity against human T47D cells after 48 hrs by SRB assay; type: functional
Procedure, shortened: (§5)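 NCI 60-cell-line panel, five 10-fold concentrations from 100 μM to 0.01 μM (10⁻⁴ to 10⁻⁸ M) with 48-h continuous exposure. Growth was read by SRB protein staining against time-zero and untreated controls. […] Values beyond the tested range are expressed as greater or less than the limit.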

K562 [12] = assay: Cytotoxicity against human K562 cells assessed as cell growth at 10 uM after 48 hrs by SRB assay relative to control; type: functional; settings: K562, 48 h, read-out: Activity; procedure, shortened: as §2
MOLT-4 [13] = assay: Cytotoxicity against human MOLT4 cells assessed as cell growth at 10 uM after 48 hrs by SRB assay relative to control; type: functional; settings: MOLT-4, 48 h, read-out: Activity; procedure, shortened: as §2
DU-145 = assay: Cytotoxicity against human DU145 cells after 48 hrs by SRB assay; type: functional; settings: DU-145, 48 h; procedure, shortened: as §1
BT-549 [14] = assay: Cytotoxicity against human BT549 cells assessed as cell growth at 10 uM after 48 hrs by SRB assay relative to control; type: functional; settings: BT-549, 48 h, read-out: Activity; procedure, shortened: as §3
SR [15] = assay: Cytotoxicity against human SR cells after 48 hrs by SRB assay; type: functional; procedure, shortened: as §5
UACC-62 [16] = assay: Cytotoxicity against human UACC62 cells assessed as cell growth at 10 uM after 48 hrs by SRB assay relative to control; type: functional; settings: UACC-62, 48 h, read-out: Activity; procedure, shortened: as §4
HCT-116 = assay: Cytotoxicity against human HCT116 cells after 48 hrs by SRB assay; type: functional; settings: HCT-116, 48 h; procedure, shortened: as §1
HL-60(TB) [17] = assay: Cytotoxicity against human HL-60(TB) cells after 48 hrs by SRB assay; type: functional; settings: HL-60, 48 h; procedure, shortened: as §1
HL-60(TB) [18] = assay: Cytotoxicity against human HL-60(TB) cells assessed as cell growth at 10 uM after 48 hrs by SRB assay relative to control; type: functional; settings: HL-60, 48 h, read-out: Activity; procedure, shortened: as §2
A549 [19] = assay: Cytotoxicity against human A549 cells after 48 hrs by SRB assay; type: functional; settings: A549, 48 h; procedure, shortened: as §1
MCF7 [20] = assay: Cytotoxicity against human MCF7 cells assessed as cell growth at 10 uM after 48 hrs by SRB assay relative to control; type: functional; settings: MCF7, 48 h, read-out: Activity; procedure, shortened: as §2
SF-539 = assay: Cytotoxicity against human SF539 cells after 48 hrs by SRB assay; type: functional; settings: SF-539, 48 h; procedure, shortened: as §1
NCI-H460 [21] = assay: Cytotoxicity against human NCI-H460 cells after 48 hrs by SRB assay; type: functional; settings: NCI-H460, 48 h; procedure, shortened: as §1
KM12 = assay: Cytotoxicity against human KM12 cells assessed as cell growth at 10 uM after 48 hrs by SRB assay relative to control; type: functional; settings: KM12, 48 h, read-out: Activity; procedure, shortened: as §2
SK-MEL-5 = assay: Cytotoxicity against human SK-MEL-5 cells after 48 hrs by SRB assay; type: functional; settings: SK-MEL-5, 48 h; procedure, shortened: as §5
U-251 = assay: Cytotoxicity against human U251 cells after 48 hrs by SRB assay; type: functional; settings: U-251, 48 h; procedure, shortened: as §5
OVCAR-3 = assay: Cytotoxicity against human OVCAR3 cells after 48 hrs by SRB assay; type: functional; settings: OVCAR-3, 48 h; procedure, shortened: as §1
SF-295 [22] = assay: Cytotoxicity against human SF295 cells assessed as cell growth at 10 uM after 48 hrs by SRB assay relative to control; type: functional; settings: SF-295, 48 h, read-out: Activity; procedure, shortened: as §2
NCI-H322M = assay: Cytotoxicity against human NCI-H322M cells after 48 hrs by SRB assay; type: functional; procedure, shortened: as §1
BT-549 [23] = assay: Cytotoxicity against human BT549 cells after 48 hrs by SRB assay; type: functional; settings: BT-549, 48 h; procedure, shortened: as §1
Hs-578T = assay: Cytotoxicity against human Hs578T cells assessed as cell growth at 10 uM after 48 hrs by SRB assay relative to control; type: functional; settings: read-out: Activity; procedure, shortened: as §3
RPMI-8226 [24] = assay: Cytotoxicity against human RPMI8226 cells after 48 hrs by SRB assay; type: functional; settings: RPMI-8226, 48 h; procedure, shortened: as §1
UACC-62 [25] = assay: Cytotoxicity against human UACC62 cells after 48 hrs by SRB assay; type: functional; settings: UACC-62, 48 h; procedure, shortened: as §5
NCI-H522 = assay: Cytotoxicity against human NCI-H522 cells assessed as cell growth at 10 uM after 48 hrs by SRB assay relative to control; type: functional; settings: NCI-H522, 48 h, read-out: Activity; procedure, shortened: as §2
[26] = Cytotoxicity against human Hs 578T cells after 48 hrs by SRB assay; type: functional; procedure, shortened: as §1
A549 [27] = assay: Cytotoxicity against human A549 cells assessed as cell growth at 10 uM after 48 hrs by SRB assay relative to control; type: functional; settings: A549, 48 h, read-out: Activity; procedure, shortened: as §2
MCF7 [28] = assay: Cytotoxicity against human MCF7 cells after 48 hrs by SRB assay; type: functional; settings: MCF7, 48 h; procedure, shortened: as §1
T47D [29] = assay: Cytotoxicity against human T47D cells assessed as cell growth at 10 uM after 48 hrs by SRB assay relative to control; type: functional; settings: read-out: Activity; procedure, shortened: as §4
A498 = assay: Cytotoxicity against human A498 cells after 48 hrs by SRB assay; type: functional; settings: A498, 48 h; procedure, shortened: as §1

For `O=C1NC(=O)/C(=C/C(=O)N2N=C(c3ccc4ccccc4c3)CC2c2ccc(Cl)cc2)S1` (stereo not drawn), the GI50 (PC-3 [1]) was 4.94 µM, the TGI (PC-3 [1]) was 100 µM and the IC50 (Trypanosoma cruzi) was 0.3 µM. For the same molecule, the growth at 10 µM (CCRF-CEM) was 16.7%, the GI50 (HOP-92) was 1.17 µM and the TGI (HOP-92) was 9.72 µM. For the same molecule, the growth at 10 µM (NCI-H460 [2]) was 25.9%, the GI50 (MOLT-4 [3]) was 1.64 µM and the growth at 10 µM (MDA-MB-435 [4]) was 39.5%. It also gave a GI50 (K562 [5]) of 1.9 µM, a TGI (K562 [5]) of 11.2 µM and a growth at 10 µM (PC-3 [6]) of 36%. It also gave a GI50 (MDA-MB-435 [7]) of 2.7 µM, a TGI (MDA-MB-435 [7]) of 16.5 µM and a growth at 10 µM (RPMI-8226 [8]) of 2.48%. The growth at 10 µM (SR [9]) was 10.6%, the GI50 (SF-295 [10]) was 2.45 µM and the TGI (SF-295 [10]) was 9.12 µM. For the same molecule, the GI50 (HCT-15) was 2.41 µM, the TGI (HCT-15) was 100 µM and the GI50 (T47D [11]) was 1.53 µM. It also gave a TGI (T47D [11]) of 9.4 µM, a growth at 10 µM (K562 [12]) of 24.6% and a growth at 10 µM (MOLT-4 [13]) of 11.5%. The GI50 (DU-145) was 4.27 µM, the TGI (DU-145) was 100 µM and the growth at 10 µM (BT-549 [14]) was 34.2%. It also gave a GI50 (SR [15]) of 1.98 µM, a TGI (SR [15]) of 5.92 µM and a growth at 10 µM (UACC-62 [16]) of 32.8%. For the same molecule, the GI50 (HCT-116) was 3.01 µM, the TGI (HCT-116) was 13.9 µM and the GI50 (HL-60(TB) [17]) was 3.2 µM. It also gave a TGI (HL-60(TB) [17]) of 6.48 µM, a growth at 10 µM (HL-60(TB) [18]) of 13.5% and a GI50 (A549 [19]) of 3.06 µM. It also gave a TGI (A549 [19]) of 100 µM, a growth at 10 µM (MCF7 [20]) of 34.4% and a GI50 (SF-539) of 2.43 µM. For the same molecule, the TGI (SF-539) was 5.79 µM, the GI50 (NCI-H460 [21]) was 1.89 µM and the TGI (NCI-H460 [21]) was 4.7 µM. The growth at 10 µM (KM12) was 25.8%, the GI50 (SK-MEL-5) was 2.09 µM and the TGI (SK-MEL-5) was 22.5 µM. For the same molecule, the GI50 (U-251) was 2.58 µM, the TGI (U-251) was 13.2 µM and the GI50 (OVCAR-3) was 2.9 µM. For the same molecule, the TGI (OVCAR-3) was 10.6 µM, the growth at 10 µM (SF-295 [22]) was -5.27% and the GI50 (NCI-H322M) was 2.89 µM. The TGI (NCI-H322M) was 100 µM, the GI50 (BT-549 [23]) was 2.16 µM and the TGI (BT-549 [23]) was 7.75 µM. For the same molecule, the growth at 10 µM (Hs-578T) was 35.6%, the GI50 (RPMI-8226 [24]) was 1.97 µM and the TGI (RPMI-8226 [24]) was 5.88 µM. It also gave a GI50 (UACC-62 [25]) of 2.66 µM, a TGI (UACC-62 [25]) of 12.8 µM and a growth at 10 µM (NCI-H522) of 23.2%. It also gave a GI50 [26] of 1.94 µM, a TGI [26] of 8.26 µM and a growth at 10 µM (A549 [27]) of 30%. The GI50 (MCF7 [28]) was 2.53 µM, the TGI (MCF7 [28]) was 14.1 µM and the growth at 10 µM (T47D [29]) was 39.3%. The GI50 (A498) was 1.41 µM and the TGI (A498) was 5.38 µM.
